Measurements as given in ChEMBL document CHEMBL4184225, “Discovery of selective 2,4-diaminoquinazoline toll-like receptor 7 (TLR 7) agonists” (Bioorg Med Chem Lett, 2018).

How the values were obtained:
Toll-like receptor 8 = target: T1, Toll-like receptor 8 (Homo sapiens, UniProt Q9NR97); assay: Agonist activity at human TLR8 expressed in HEK293 cells assessed as induction of receptor activation incubated for 6 hrs by NF-kappaB-luciferase reporter gene assay; format: cell-based; conditions: hek293, 6 h
T1 sequence (Q9NR97 whole entry): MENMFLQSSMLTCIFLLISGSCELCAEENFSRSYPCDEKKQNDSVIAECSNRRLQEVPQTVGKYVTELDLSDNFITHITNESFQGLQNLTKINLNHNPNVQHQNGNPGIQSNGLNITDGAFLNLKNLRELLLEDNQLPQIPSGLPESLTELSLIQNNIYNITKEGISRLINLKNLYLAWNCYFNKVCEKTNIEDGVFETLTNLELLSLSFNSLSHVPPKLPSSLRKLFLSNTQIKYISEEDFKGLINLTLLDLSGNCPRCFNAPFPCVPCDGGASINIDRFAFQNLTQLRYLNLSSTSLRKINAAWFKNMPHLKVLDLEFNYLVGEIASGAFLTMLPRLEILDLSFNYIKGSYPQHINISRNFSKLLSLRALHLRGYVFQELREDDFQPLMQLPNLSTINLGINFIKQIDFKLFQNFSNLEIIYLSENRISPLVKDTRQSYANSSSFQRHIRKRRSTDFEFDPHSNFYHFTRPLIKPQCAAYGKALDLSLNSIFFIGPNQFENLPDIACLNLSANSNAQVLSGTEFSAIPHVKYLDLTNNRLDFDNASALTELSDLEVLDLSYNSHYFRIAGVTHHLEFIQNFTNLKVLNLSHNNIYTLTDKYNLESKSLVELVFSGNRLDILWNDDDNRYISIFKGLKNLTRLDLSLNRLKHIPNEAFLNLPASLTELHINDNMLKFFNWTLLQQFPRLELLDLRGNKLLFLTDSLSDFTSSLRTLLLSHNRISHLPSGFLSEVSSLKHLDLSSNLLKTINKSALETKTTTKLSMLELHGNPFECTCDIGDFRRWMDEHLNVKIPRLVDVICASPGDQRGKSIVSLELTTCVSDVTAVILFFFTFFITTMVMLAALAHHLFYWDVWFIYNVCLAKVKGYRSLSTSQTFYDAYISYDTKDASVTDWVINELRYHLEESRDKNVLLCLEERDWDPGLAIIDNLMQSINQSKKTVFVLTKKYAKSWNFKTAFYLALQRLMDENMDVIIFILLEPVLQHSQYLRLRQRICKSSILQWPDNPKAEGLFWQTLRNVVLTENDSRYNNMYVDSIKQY
Procedure, shortened: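 HEK293 cells transiently transfected overnight at 37°C with CMV-TLR8 plasmid (wild type or dLRR2 mutant) plus NFκB-luc reporter, then exposed to compound for 6 h at 37°C, 5% CO₂. Luciferase read-out. Quadruplicate dose-response. LEC is the concentration giving an effect at least two-fold above the assay SD, averaged over two or more independent experiments.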

[1] = Cytotoxic activity against HEK293 cells assessed as reduction in cell viability incubated for 6 hrs; format: cell-based; conditions: human
Procedure, shortened: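 HEK293 cells transfected with the CMV-TLR7 construct alone, treated with a compound dilution series for 6 h at 37°C, 5% CO₂. Viability read by ATP luminescence. Reported as CC50.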

[2] = Metabolic stability in mouse liver microsomes assessed as drug metabolism after 15 mins at 1 uM; format: ADME, microsome; conditions: read-out: Drug metabolism
Procedure, shortened: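 Compound at 1µM incubated with liver microsomes of the stated species. Percent of compound metabolized after 15 min.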

Cytochrome P450 2C9 = Cytochrome P450 2C9 (Homo sapiens, UniProt P11712); assay: Inhibition of CYP2C9 (unknown origin); format: ADME
Cytochrome P450 1A2 = target: T2, Cytochrome P450 1A2 (Homo sapiens, UniProt P05177); assay: Inhibition of CYP1A2 (unknown origin); format: ADME
T2 sequence (P05177 whole entry): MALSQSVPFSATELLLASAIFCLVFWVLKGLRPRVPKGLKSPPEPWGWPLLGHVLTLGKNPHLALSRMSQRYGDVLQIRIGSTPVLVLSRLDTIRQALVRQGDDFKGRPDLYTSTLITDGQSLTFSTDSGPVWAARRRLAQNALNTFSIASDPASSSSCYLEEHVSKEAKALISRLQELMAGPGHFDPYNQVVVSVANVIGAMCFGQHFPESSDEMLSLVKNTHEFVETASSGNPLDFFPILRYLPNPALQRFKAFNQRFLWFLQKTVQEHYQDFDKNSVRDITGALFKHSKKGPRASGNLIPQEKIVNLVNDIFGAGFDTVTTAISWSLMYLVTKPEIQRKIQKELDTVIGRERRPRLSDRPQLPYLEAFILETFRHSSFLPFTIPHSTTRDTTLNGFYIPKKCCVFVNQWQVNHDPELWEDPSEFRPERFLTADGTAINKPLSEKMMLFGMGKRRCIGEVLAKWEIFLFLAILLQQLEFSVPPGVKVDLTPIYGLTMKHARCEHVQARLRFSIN

Cytochrome P450 2C19 = Cytochrome P450 2C19 (Homo sapiens, UniProt P33261); assay: Inhibition of CYP2C19 (unknown origin); format: ADME
Chain of Cytochrome P450 2C19 (P33261 whole entry): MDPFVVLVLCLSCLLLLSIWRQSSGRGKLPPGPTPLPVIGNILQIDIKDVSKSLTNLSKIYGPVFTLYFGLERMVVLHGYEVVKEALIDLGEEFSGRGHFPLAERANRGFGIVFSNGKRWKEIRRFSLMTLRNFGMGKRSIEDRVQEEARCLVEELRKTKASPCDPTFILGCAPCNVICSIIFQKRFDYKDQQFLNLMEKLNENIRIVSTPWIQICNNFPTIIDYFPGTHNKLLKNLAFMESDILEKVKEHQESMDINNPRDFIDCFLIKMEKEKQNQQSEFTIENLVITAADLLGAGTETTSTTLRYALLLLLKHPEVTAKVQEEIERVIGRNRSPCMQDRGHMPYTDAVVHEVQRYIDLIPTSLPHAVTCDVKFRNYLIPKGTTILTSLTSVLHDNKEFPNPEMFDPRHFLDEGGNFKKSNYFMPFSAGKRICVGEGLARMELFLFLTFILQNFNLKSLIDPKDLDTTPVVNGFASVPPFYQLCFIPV

Chain of Cytochrome P450 2C9 (P11712 whole entry): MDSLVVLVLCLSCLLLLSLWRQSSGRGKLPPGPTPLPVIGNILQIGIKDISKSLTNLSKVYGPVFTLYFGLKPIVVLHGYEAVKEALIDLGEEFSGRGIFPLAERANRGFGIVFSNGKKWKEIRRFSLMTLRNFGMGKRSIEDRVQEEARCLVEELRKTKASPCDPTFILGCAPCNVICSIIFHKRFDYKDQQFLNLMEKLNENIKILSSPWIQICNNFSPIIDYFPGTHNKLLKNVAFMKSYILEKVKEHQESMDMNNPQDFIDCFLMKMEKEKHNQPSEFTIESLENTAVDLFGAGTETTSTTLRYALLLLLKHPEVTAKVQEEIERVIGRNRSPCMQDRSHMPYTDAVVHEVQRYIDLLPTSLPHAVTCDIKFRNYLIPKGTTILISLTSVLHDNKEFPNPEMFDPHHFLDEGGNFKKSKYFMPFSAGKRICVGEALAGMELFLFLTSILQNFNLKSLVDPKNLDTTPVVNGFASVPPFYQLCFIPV

Row | Structure (SMILES) | MEC (Toll-like receptor 8) [µM] | CC50 at 6 h [1] [µM] | metabolised at 0.25 h, 1 µM [2] [%] | IC50 (Cytochrome P450 2C9) [µM] | IC50 (Cytochrome P450 1A2) [µM] | IC50 (Cytochrome P450 2C19) [µM]
1 | CCCCNc1nc(N)nc2ccccc12 | 0.07 | 18 to 25 |  |  |  | 
2 | CCCCNc1nc(N)nc2cccc(OCc3ccccc3OC)c12 | > 25 | > 25 | 98 | > 10 | 2.9 | > 10
3 | CCCCNc1nc(N)nc2cccc(OCc3nccc(OC)c3OC)c12 | > 25 | 16 | 98 | > 10 | 4.1 | > 10
4 | CCCCNc1nc(N)nc2cccc(C(=O)NCc3ccccc3)c12 | 1.6 | > 25 | 92 | > 10 | > 10 | > 10
5 | CCCCNc1nc(N)nc2cccc(C(=O)N[C@H](C)c3ccccc3)c12 | > 25 | > 25 | 75 | > 10 | > 10 | > 10
6 | CCCCNc1nc(N)nc2cccc(C(=O)NC)c12 | 0.39 | > 25 | 90 | 8 | > 10 | > 10
7 | CCCCNc1nc(N)nc2cccc(C(=O)N(C)Cc3ccccc3)c12 | > 25 | > 25 | 99 | > 10 | > 10 | > 10
8 | CCCCNc1nc(N)nc2cccc(OCc3cccnc3)c12 | 0.53 | > 25 | 99 | > 10 | 0.9 | > 10
9 | CCCCNc1nc(N)nc2cccc(OCc3ccccn3)c12 | 18.5 | > 25 | 99 | > 10 | 1.3 | > 10
10 | CCCCNc1nc(N)nc2cccc(C(=O)N[C@@H](C)c3ccccc3)c12 | > 25 | > 25 | 68 | > 10 | > 10 | > 10
11 | CCCCNc1nc(N)nc2cccc(C(=O)NC(C)C)c12 | 15.55 | > 25 | 45 | > 10 | > 10 | > 10
12 | CCCCNc1nc(N)nc2cccc(OCc3ccc(CO)cc3OC)c12 | > 25 | 16 | 98 | 5 | > 10 | > 10
13 | CCCCNc1nc(N)nc2cccc(OCc3ccccc3)c12 | 1.66 | 10 | 97 | > 10 | 0.3 | > 10
